What was measured:
[1] = biological target: T1, Histone-lysine N-methyltransferase SETMAR (Homo sapiens, UniProt Q53H47); assay: Inhibition of SETMAR using histone H3 as substrate preincubated for 10 mins followed by addition of [3H]SAM and incubated for 60 mins
T1 sequence (Q53H47 whole entry): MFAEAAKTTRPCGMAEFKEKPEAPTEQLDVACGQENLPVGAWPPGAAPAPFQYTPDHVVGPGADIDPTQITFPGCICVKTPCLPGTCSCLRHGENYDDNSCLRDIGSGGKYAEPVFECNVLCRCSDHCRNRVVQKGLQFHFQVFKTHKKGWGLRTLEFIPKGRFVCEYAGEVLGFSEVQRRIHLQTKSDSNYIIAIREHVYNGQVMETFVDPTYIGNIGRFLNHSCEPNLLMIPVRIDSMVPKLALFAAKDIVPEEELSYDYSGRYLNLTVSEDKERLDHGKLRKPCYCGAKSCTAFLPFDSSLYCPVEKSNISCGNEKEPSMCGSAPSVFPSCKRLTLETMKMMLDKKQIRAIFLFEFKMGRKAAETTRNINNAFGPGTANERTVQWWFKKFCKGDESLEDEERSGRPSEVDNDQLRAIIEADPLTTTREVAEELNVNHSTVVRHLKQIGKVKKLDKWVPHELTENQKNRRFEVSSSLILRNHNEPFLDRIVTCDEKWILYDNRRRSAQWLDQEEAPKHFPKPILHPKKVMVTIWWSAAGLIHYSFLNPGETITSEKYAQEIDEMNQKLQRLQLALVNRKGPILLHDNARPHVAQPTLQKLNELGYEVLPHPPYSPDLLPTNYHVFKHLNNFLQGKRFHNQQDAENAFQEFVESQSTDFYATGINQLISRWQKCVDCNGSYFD
Outline: (§1)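 Panel of methyltransferases tested for selectivity. […] Values are the mean of at least two independent replicates.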

[2] = biological target: T2, Histone-lysine N-methyltransferase SETD7 (Homo sapiens, UniProt Q8WTS6); assay: Inhibition of SET7 using histone H3 as substrate preincubated for 10 mins followed by addition of [3H]SAM and incubated for 60 mins; outline: as §1
T2 sequence (Q8WTS6 whole entry): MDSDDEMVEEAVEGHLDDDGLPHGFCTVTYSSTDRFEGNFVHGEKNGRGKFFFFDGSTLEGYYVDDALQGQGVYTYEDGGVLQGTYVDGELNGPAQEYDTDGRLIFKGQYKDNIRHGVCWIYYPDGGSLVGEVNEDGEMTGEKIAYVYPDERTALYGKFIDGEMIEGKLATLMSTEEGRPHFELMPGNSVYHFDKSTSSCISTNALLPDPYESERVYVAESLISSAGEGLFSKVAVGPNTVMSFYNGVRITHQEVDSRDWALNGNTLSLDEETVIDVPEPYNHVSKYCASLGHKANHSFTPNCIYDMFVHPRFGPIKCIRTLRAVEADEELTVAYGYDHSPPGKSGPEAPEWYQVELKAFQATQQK

[3] = biological target: T3, Histone-arginine methyltransferase CARM1 (Homo sapiens, UniProt Q86X55); assay: Inhibition of PRMT4 using histone H3 as substrate preincubated for 10 mins followed by addition of [3H]SAM and incubated for 60 mins; outline: as §1
T3 sequence (Q86X55 whole entry): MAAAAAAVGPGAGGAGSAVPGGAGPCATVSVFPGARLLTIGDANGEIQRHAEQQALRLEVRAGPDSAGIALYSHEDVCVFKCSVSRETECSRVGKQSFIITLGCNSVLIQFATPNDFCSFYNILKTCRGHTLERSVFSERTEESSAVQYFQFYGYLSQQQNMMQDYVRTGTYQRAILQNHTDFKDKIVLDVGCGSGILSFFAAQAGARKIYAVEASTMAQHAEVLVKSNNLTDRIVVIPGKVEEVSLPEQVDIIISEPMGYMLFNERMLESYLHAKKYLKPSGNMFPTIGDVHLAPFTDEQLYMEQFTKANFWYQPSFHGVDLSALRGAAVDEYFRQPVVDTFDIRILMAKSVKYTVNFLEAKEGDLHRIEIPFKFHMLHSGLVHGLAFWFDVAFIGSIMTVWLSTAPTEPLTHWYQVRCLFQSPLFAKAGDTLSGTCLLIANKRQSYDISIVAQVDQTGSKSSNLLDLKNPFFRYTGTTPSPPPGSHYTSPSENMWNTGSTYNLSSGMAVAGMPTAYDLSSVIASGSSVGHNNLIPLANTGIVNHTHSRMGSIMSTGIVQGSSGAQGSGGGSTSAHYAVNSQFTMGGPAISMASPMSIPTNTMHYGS

[4] = biological target: Protein arginine N-methyltransferase 3 (Homo sapiens, UniProt O60678); assay: Inhibition of PRMT3 using histone H3 as substrate preincubated for 10 mins followed by addition of [3H]SAM and incubated for 60 mins; outline: as §1
[5] = biological target: Protein arginine N-methyltransferase 1 (Homo sapiens, UniProt Q99873); assay: Inhibition of PRMT1 using histone H4 as substrate preincubated for 10 mins followed by addition of [3H]SAM and incubated for 60 mins; outline: as §1
[6] = biological target: Histone-lysine N-methyltransferase, H3 lysine-79 specific (Homo sapiens, UniProt Q8TEK3); assay: Inhibition of DOT1L using core histone as substrate preincubated for 10 mins followed by addition of [3H]SAM and incubated for 60 mins; outline: as §1
[7] = biological target: DNA (cytosine-5)-methyltransferase 3B (Mus musculus, UniProt O88509); assay: Inhibition of mouse DNMT3b1 using lambda DNA as substrate preincubated for 10 mins followed by addition of [3H]SAM and incubated for 60 mins; outline: as §1
[8] = biological target: DNA (cytosine-5)-methyltransferase 3A (Homo sapiens, UniProt Q9Y6K1); assay: Inhibition of DNMT3a using lambda DNA as substrate preincubated for 10 mins followed by addition of [3H]SAM and incubated for 60 mins; outline: as §1
[9] = biological target: EZH1/SUZ12/EED/AEBP2/RBBP4 complex; assay: Inhibition of PRC2 complex of EZH1, EED, SUZ12, AEBP2 and RbAp48 using histone H3 peptide (21 to 44) as substrate and [3H]SAM after 1 hr by SPA; assay type: protein-complex assay; outline: as §1
[10] = biological target: EZH2/SUZ12/EED/RBBP7/RBBP4; assay: Inhibition of PRC2 complex of FLAG-EZH2, EED, SUZ12, AEBP2 and RbAp48 using histone H3 peptide (21 to 44) as substrate and [3H]SAM after 30 mins; assay type: protein-complex assay; conditions: read-out: Ki(app)
[11] = biological target: EZH2/SUZ12/EED/RBBP7/RBBP4; assay: Inhibition of PRC2 complex of FLAG-EZH2, EED, SUZ12, AEBP2 and RbAp48 using histone H3 peptide (21 to 44) as substrate and [3H]SAM after 1 hr; assay type: protein-complex assay

Sequence of DNA (cytosine-5)-methyltransferase 3A (Q9Y6K1 whole entry, looked up): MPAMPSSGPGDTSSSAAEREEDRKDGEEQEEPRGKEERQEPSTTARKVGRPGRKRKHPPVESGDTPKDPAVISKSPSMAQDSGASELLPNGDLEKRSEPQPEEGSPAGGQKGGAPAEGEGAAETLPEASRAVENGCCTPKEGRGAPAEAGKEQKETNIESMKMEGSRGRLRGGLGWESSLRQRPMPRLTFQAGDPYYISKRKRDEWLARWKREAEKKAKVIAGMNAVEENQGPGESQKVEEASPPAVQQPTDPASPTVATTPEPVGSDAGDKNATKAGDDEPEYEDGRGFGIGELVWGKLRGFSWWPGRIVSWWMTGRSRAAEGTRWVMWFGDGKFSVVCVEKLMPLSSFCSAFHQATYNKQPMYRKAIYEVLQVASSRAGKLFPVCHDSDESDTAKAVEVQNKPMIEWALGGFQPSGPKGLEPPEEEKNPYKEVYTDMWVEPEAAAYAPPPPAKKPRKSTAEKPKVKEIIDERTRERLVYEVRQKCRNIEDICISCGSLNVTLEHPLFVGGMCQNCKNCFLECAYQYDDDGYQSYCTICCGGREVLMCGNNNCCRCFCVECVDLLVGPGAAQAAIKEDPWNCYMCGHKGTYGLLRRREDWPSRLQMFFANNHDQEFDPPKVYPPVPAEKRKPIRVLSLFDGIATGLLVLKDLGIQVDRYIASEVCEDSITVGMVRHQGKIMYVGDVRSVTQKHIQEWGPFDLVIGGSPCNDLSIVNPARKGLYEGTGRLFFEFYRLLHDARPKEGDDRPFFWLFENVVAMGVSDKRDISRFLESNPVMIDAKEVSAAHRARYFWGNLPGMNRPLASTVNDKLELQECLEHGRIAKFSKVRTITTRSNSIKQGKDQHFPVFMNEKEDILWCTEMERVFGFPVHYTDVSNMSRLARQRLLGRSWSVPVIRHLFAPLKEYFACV
Sequence of Protein arginine N-methyltransferase 3 (O60678 whole entry): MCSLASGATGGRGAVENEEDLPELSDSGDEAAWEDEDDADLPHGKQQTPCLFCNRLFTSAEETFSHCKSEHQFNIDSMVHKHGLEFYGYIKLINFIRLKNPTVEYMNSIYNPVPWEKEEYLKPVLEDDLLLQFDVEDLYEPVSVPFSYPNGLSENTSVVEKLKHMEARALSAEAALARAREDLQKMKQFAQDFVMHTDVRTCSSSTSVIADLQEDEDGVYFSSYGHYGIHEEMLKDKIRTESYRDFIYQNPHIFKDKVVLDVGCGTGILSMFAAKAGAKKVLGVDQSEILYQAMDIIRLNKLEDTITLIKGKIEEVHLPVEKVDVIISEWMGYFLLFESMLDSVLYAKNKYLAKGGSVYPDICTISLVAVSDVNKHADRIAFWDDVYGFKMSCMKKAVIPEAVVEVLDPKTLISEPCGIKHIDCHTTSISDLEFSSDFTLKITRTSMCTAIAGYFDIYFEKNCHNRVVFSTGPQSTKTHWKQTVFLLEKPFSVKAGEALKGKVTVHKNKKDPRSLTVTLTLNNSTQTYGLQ
Sequence of Protein arginine N-methyltransferase 1 (Q99873 whole entry): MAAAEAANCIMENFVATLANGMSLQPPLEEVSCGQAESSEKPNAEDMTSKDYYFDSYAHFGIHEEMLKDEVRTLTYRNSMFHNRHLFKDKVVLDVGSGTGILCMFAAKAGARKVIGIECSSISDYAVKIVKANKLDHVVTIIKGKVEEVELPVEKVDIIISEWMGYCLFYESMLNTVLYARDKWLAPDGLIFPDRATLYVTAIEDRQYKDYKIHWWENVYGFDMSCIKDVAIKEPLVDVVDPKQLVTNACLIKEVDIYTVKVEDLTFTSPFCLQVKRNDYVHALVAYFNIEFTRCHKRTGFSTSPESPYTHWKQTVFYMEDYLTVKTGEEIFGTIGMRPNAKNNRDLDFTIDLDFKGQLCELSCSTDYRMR
Sequence of Histone-lysine N-methyltransferase, H3 lysine-79 specific (Q8TEK3 whole entry): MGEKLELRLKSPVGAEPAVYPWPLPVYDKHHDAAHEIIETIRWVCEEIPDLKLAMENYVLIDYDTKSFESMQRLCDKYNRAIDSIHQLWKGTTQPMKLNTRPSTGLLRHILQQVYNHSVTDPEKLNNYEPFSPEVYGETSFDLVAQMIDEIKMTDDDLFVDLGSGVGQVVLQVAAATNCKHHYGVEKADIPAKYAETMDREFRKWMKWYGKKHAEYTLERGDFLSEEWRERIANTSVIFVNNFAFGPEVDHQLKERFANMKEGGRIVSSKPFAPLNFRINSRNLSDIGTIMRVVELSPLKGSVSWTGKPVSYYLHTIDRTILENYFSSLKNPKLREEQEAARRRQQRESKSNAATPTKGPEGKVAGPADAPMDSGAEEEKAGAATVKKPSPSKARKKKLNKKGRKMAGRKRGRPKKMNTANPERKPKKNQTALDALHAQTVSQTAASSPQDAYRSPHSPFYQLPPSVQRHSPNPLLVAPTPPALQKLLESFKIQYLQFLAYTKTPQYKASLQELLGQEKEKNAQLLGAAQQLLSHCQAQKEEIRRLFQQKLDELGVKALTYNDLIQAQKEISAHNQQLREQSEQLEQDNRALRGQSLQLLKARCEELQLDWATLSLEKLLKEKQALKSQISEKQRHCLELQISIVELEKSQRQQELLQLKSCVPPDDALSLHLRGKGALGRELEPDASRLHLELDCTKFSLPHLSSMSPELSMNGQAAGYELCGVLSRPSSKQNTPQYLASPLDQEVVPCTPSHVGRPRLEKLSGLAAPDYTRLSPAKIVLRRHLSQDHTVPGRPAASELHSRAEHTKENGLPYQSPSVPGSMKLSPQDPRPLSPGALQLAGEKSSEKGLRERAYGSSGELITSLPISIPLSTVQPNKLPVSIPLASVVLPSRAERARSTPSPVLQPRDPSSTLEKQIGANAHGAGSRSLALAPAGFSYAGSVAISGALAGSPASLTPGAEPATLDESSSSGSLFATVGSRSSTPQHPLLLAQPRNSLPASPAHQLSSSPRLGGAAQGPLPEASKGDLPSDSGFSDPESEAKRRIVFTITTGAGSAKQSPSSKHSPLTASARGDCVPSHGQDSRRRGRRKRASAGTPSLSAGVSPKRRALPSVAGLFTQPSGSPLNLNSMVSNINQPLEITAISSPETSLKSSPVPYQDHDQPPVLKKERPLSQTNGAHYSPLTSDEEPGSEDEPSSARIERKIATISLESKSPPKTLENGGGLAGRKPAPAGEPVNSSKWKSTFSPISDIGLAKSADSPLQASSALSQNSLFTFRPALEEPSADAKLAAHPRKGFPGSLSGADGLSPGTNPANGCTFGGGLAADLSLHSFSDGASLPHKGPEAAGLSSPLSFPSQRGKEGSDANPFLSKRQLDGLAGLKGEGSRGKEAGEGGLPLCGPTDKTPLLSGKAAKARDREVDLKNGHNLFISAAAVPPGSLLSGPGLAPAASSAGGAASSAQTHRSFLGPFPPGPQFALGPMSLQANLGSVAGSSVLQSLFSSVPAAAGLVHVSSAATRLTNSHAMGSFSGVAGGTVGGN

| IC50 [1] | IC50 [2] | IC50 [3] | IC50 [4] | IC50 [5] | IC50 [6] | IC50 [7] | IC50 [8] | IC50 [9] | Ki [10] | IC50 [11] | Structure (SMILES) |
| --- | --- | --- | --- | --- | --- | --- | --- | --- | --- | --- | --- |
| > 100 µM | 49 µM | 116 µM | 54 µM | > 100 µM | > 100 µM | > 100 µM | > 100 µM | 0.1 µM | 0.0006 µM | 0.004 µM | CCCc1cc(C)[nH]c(=O)c1CNC(=O)c1cc(-c2ccc(N3CCN(C)CC3)nc2)cc2c1cnn2C(C)C |
| > 100 µM | 214 µM | > 100 µM | > 100 µM | > 100 µM | > 100 µM | > 100 µM | > 100 µM | 2.5 µM | 0.0079 µM | 0.02 µM | Cc1cc(C)c(CNC(=O)c2cc(-c3ccc(N4CCN(C)CC4)nc3)cc3c2cnn3C(C)C)c(=O)[nH]1 |
| > 100 µM | 63 µM | 128 µM | 74 µM | > 100 µM | > 100 µM | > 100 µM | > 100 µM | 0.24 µM | 0.0012 µM | 0.004 µM | CCCc1cc(C)[nH]c(=O)c1CNC(=O)c1cc(-c2ccnc(N3CCN(C)CC3)c2)cc2c1cnn2C(C)C |
